A selection: hits, their analogues and other compounds. The true share with any hit is near 8.8%.
S1P3 ag = S1P3 (human) receptor agonism | Q99500 | S1P3 NFAT-BLA reporter cells, FRET ratio; relative to 1 µM S1P, basal subtracted | activation, % at 4.5 µM | hit rate 0.1% among 60,000;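 active means activation above the screen-wide mean plus 3 SD, cut at about 4.5% in these data, passing the limit was not always enough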
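Material: Human S1P3 NFAT-BLA reporter CHO cells | Incubation: Overnight plating, 4 h compound 37 °C, 2 h substrate RT | Signal: FRET β-lactamase substrate fluorescence, excitation 405 nm, 460/535 nm emission ratio, background-subtracted | Compound: 4.5 µM final, single dose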
SF1 activator = activators of human nuclear receptor SF-1. CHO-K1 Gal4-SF-1 LBD luciferase reporter; % increase over DMSO SF-1-specific signal. AID 522. activation, % at 10 µM. hit rate 1.9% among 65,000. Q13285;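 active means activation above the mean activation of all tested compounds plus 3 SD, cut at about 50% in these data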
Target sequence (Q13285 whole entry, looked up, the tested form may be a part): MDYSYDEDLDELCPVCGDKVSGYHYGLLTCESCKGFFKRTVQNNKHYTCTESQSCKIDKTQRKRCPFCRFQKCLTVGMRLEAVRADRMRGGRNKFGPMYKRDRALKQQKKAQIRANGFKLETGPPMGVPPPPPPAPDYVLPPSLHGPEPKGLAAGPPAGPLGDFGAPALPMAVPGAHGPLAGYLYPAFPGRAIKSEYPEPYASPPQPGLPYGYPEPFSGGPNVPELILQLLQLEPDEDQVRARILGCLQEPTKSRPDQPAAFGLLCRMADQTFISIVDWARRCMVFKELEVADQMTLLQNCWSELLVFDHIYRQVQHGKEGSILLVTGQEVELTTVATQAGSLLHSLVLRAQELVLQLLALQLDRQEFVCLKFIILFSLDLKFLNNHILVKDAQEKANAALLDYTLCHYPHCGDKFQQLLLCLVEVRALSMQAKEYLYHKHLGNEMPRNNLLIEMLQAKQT
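Material: CHO-K1 cells with Gal4–hSF-1 LBD chimera plus Gal4-driven luciferase / Input: 4,000 CHO-K1 cells per well / Incubation: compound exposure 20 h at 37 °C / Signal: luminescence read 15 min after SteadyLite luciferase reagent, after room-temperature equilibration / Read-out: percent activation versus DMSO / Benchmarks: DMSO negative control and −SF1 background wells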
M1 agonist = agonists of M1 muscarinic receptor; CHO-M1 cells, Fluo-4 calcium fluorescence, agonist mode; stronger effect = higher value; hit rate 3% among 64,000; B-score at 10 µM;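 active means fluorescence rise, raw or as B-score row- and column-corrected plate score, outside the 99.7% band of its plate's samples, either direction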
RORA act = RORA (human) activation. P35398. CHO-K1 Gal4-RORA LBD luciferase reporter, luminescence; percent increase over mock-subtracted basal signal. activation, % at 10 µM. hit rate 1.5% among 65,000. AID 560;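 active means activation above the mean of all tested compounds plus 3 SD, cut at about 49% in these data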;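 further: 0% = DMSO-treated RORA cells and 100% = added signal equal to DMSO minus mock-transfected cells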
M1 antag = antagonists of rat M1 muscarinic receptor; CHO-M1 cells, Fluo-4 calcium, ACh EC80 antagonist mode; stronger effect = lower value; P08482; B-score at 10 µM; hit rate 3.4% among 64,000;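 active means calcium fluorescence response, raw or row-and-column corrected B-score, differing from the plate sample mean either way at a set confidence level, mostly lower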
S1P1 ag pot = S1P1 (human) agonism or agonism potentiation; activation, % at 9.5 µM; hit rate 0.57% among 56,000; S1P1 CRE-bla cells, forskolin, beta-lactamase FRET, potentiator mode; S1P1 agonist co-added at EC20, 2 nM; 100% = saturating reference agonist, 0% = basal;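 active means activation above a cutoff set at the mean activation of all tested compounds plus 3 SD, cut at about 54% in these data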;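 further: forskolin at 4 µM as EC80 and the EC20 agonist is SEW2871; 100% = SEW2871 at its EC100 plus forskolin at EC80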
M1 antag conf = confirmation of rat M1 muscarinic receptor antagonists; hit rate 43% among 1,700; AID 677; CHO-M1 cells, Fluo-4 calcium, ACh EC80 antagonism; stronger effect = lower value; shares compounds with M1 antag; calcium response (max-min fluorescence) at 10 µM;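 active means calcium response below the same-plate mean of wells given acetylcholine alone at its 80%-effect dose, minus 3 SD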;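 further: raw fluorescence intensity difference in arbitrary instrument units and not normalized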
mGluR4 antag = selectivity test for M1 antagonists: human mGluR4 receptor. shares compounds with M1 antag. CHO-mGluR4 calcium flux, Fluo-4 fluorescence, glutamate EC80; stronger effect = lower value. fluorescence response (max-min) at 10 µM. hit rate 0.9% among 1,700. AID 678;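 active means fluorescence response below the plate's average for near-maximal glutamate wells, less 3 SD of those wells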;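 further: raw unnormalized fluorescence span taken in the window right after glutamate addition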
* marks the source's active call; other numbers are inactive results; x = no result given.

SMILES | S1P3 ag | SF1 activator | M1 agonist | RORA act | M1 antag | S1P1 ag pot | M1 antag conf | mGluR4 antag
CCCCn1c(=O)[nH]c2ccccc21 | -0.8 | -12.7 | -2.19 | -12.5 | -2.36* | -1.4 | 674 | 225
O=C(Nc1nnc(-c2ccc3c(c2)CCCC3)o1)C1COc2ccccc2O1 (stereo not given) | -0.6 | 10.7 | 0.161 | 8.6 | 0.535 | -1.1 | x | x
CC1=C(C(N)=O)C(c2cccc(O)c2)n2nc(CCCO)nc2N1 (stereo not given) | -0.3 | 5.3 | 0.55 | -6.4 | 0.872 | -20.6 | x | x
CN1C(=O)c2oc3ccc(Br)cc3c(=O)c2C1c1ccncc1 (stereo not given) | -1.4 | -4.8 | 0.00959 | 7.4 | -0.0555 | 11.4 | x | x
CCOC(=O)CSc1nc2ccccc2c(=O)n1CC1CCCO1 (stereo not given) | -0.4 | -19.4 | -0.019 | -21.9 | -0.59 | -10.6 | x | x
COc1ccc(CC(=O)N2CCNC2=O)cc1 | -0.7 | -1.5 | 0.249 | 22.7 | 0.677 | -11.9 | x | x
CN(C)S(=O)(=O)c1cccc(C(=O)Nc2ccc(Cl)cn2)c1 | 0.8 | 65.0* | -0.0952 | 18.1 | -3* | 6.5 | 683 | 175
O=S(=O)(c1ccc(NCC2CCCCC2)nc1)N1CCOCC1 | -0.5 | 6.3 | 0.657 | -5.2 | -4.29* | -8.4 | 554* | 205
Cn1c(SCC(=O)NCc2ccccc2)nnc1C1CC1 | -0.9 | 2.6 | -0.135 | 4.5 | 0.219 | -4.4 | x | x
CCOCCCNc1nc2c(c(=O)[nH]c(=O)n2C)n1CCCc1ccccc1 | x | 1.4 | 0.734 | 18.0 | -0.749 | x | x | x
CC(C)Cn1cc(C(=O)NCC2CCCO2)c2c3ccccc3n(C)c2c1=O (stereo not given) | -0.5 | -7.3 | 1.63 | 16.4 | -5.92* | 6.6 | 577 | 212
Cc1nc(NCCCn2ccnc2)c2ccccc2n1 | 0.6 | 11.3 | -0.0225 | 0.5 | 0.238 | 17.4 | x | x
COc1ccccc1N1CCN(C(=O)c2ccc(S(=O)(=O)N3CCCCCC3)cc2)CC1 | -1.2 | -0.3 | 0.236 | -12.6 | -0.892 | -6.3 | x | x
COC(=O)c1ccccc1OC(=O)c1ccc(Br)o1 | -0.6 | -5.8 | 0.856 | -10.4 | -4.49* | 2.0 | 518 | 179
Cc1ccc(OCCCC(=O)Nc2ccc(N3CCOCC3)cc2)c(C)c1 | -0.4 | -4.3 | 0.475 | 3.8 | -2.26* | x | 603 | 236
CCOC(=O)c1ccc(Nc2nnc3nc(C)cc(C)n23)cc1 | -0.8 | -3.0 | -0.706 | -9.3 | -1.24* | 2.7 | 466 | 214
CN1CCN(CC(=O)N2c3ccccc3C(=O)Nc3cccnc32)CC1 | 0.1 | -11.2 | x | -26.8 | x | 6.7 | x | 209
CCOC(=O)c1[nH]c(COC(=O)C2CC(=O)N(Cc3ccccc3)C2)c(C(=O)OCC)c1C (stereo not given) | 0.3 | -4.4 | -0.559 | 14.5 | 0.471 | -6.3 | x | x
O=C(Oc1ccc(OC(=O)N2CCCCC2)cc1)c1ccccc1 | -0.4 | 6.8 | -0.0833 | 2.1 | -2.86* | -21.0 | 237* | 293
CCOC(=O)c1cnn(-c2ncnc3sc4c(c23)CCC4)c1N | -1.3 | -3.7 | -1.71 | 5.3 | -2.69* | -0.2 | 617 | 204
O=C(Nc1sccc1C(=O)N1CCOCC1)c1cccnc1 | -0.3 | 1.8 | -0.138 | -1.5 | -5.07* | -8.9 | 623 | 245
CC(C)(C)C(=O)OCC1OC(n2cnc(C(N)=O)n2)C(O)C1O (stereo not given) | -0.9 | -8.3 | -0.637 | -18.7 | -11* | x | 578 | 202
CCOC(=O)C1=C(c2ccccc2)N2CCN=C2S1 | -0.2 | -3.3 | -0.00951 | 2.3 | -0.332 | 17.5 | x | x
O=C(O)Cn1c(CC(=O)N2CCCC2)nc2ccccc21 | -0.2 | -12.2 | -0.323 | -3.8 | -0.0212 | -18.0 | x | x
Cn1c(CCN2CCCCC2)nc2cc(NS(=O)(=O)c3ccc(F)cc3)ccc21 | -0.3 | -17.5 | -0.522 | 26.9 | -1.82* | 0.3 | 474* | 207
SMILES | S1P3 ag | SF1 activator | M1 agonist | RORA act | M1 antag | S1P1 ag pot | M1 antag conf | mGluR4 antag
O=C1C(Cl)=C(N2CCCCCC2)C(=O)N1c1ccccc1 | -0.9 | 10.9 | 0.126 | 15.3 | -3.06* | -12.3 | 219* | 148
CC(=O)c1ccc(-c2nc3ccccc3n2C)o1 | 0.7 | 24.6 | 0.809 | 27.9 | 0.422 | -26.3 | x | x
Cn1c(CCN2CCCCC2)nc2cc(NC(=O)NC3CCCCC3)ccc21 | 0.3 | 3.5 | -0.333 | 9.8 | -4.72* | -2.0 | 263* | 228
CCOC(=O)C1CCN(c2cc(=O)n(Cc3ccc(F)cc3)c(=O)[nH]2)CC1 | 0.5 | -4.1 | 0.00797 | -23.1 | 0.442 | -15.9 | x | x
O=C(CN1C(=O)C2CC=C(Cl)CC2C1=O)NCc1ccccc1 (stereo not given) | -0.5 | -5.2 | 1.94 | -14.3 | 0.0168 | -8.9 | x | x
CCOC(=O)C1=C(C)Nc2ccccc2N=C1NC(=O)CCCN1C(=O)c2ccccc2C1=O | 1.0 | 5.3 | -1.29 | -3.5 | 0.549 | -19.9 | x | x
COc1ccc(C(CNC(=O)c2ccc(S(=O)(=O)N3CCOCC3)cc2)N2CCCCC2)cc1 (stereo not given) | -0.7 | 14.6 | -0.688 | -10.5 | -3.24* | 3.3 | 576 | 186
CCN(CC)CCOC(=O)c1c(C)oc2ccc(OC)cc12 | -1.0 | -4.7 | -0.371 | -4.6 | -14.3* | -2.3 | 98.4* | 246
Cc1sc2nc3n(c(=O)c2c1C)NC(=O)CC3 | -1.2 | -2.7 | -0.147 | -10.9 | -2.42 | -6.3 | x | x
CCN1CCN(CCCNC(=O)c2cc3cc4ccc(OC)cc4nc3o2)CC1 | 0.3 | 6.9 | -0.0681 | 20.3 | -3.88* | -10.0 | 563 | 251
Cc1nc(N2CCCCC2)c2sc(=S)n(C)c2n1 | -1.2 | -11.0 | 0.528 | -16.6 | 0.414 | -30.9 | x | x
CCCCP(=O)(CCCC)c1ccccc1C(=O)O | 0.1 | 10.6 | 0.262 | 13.8 | -3.73* | -7.5 | 666 | 172
CCOc1cc(C(=O)NCCOC)ccc1OC | -0.7 | 1.9 | 0.0503 | -24.8 | -0.147 | -17.8 | x | x
CCOC(=O)c1[nH]c2ccc(Br)cc2c1NC(=O)CCN1CCC(C(=O)OCC)CC1 | -0.7 | -7.0 | -0.484 | -8.9 | -5.16* | 11.4 | 408* | 247
Oc1ccc(Nc2nc(NCC3CCCO3)c3ccccc3n2)cc1 (stereo not given) | -0.7 | -5.3 | 0.605 | 5.8 | -5.71* | 20.3 | 483* | 237

Screening results as filed in PubChem.
